CYP2C9 act: activators of human CYP2C9 | recombinant CYP2C9, luciferin-H conversion, luminescence; stronger effect = higher value; factor 1 = untreated enzyme, 0 = blocked | activation factor at 5 µM | actives 1.4% (n = 96,000);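 active means activation factor of 2 or more for CYP2C9 at a 5 µM dose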;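 further: 0 = sulfaphenazole-blocked wells and 1 = vehicle-only wells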
Target sequence (P11712 whole entry, looked up): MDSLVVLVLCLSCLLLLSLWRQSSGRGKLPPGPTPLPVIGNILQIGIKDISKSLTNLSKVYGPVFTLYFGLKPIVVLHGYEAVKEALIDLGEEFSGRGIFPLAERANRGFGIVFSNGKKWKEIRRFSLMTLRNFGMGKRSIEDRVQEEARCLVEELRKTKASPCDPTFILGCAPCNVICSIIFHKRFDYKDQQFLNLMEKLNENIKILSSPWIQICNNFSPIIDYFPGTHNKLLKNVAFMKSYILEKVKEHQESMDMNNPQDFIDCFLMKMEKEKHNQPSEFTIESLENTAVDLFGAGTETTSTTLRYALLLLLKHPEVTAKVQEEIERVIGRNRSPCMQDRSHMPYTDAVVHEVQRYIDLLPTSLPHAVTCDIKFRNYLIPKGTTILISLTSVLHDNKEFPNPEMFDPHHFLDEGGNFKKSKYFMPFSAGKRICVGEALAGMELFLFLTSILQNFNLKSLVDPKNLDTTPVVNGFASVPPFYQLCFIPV
CYP2C19 activ: cytochrome P450 2C19 (human) activation; recombinant CYP2C19, luciferin-H EGE luminescence; stronger effect = higher value; 0 = fully inhibited enzyme, 1 = untreated enzyme; 96,000 tested, under 10 active; AID 1025; P33261; activation factor at 5 µM;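 active means activation factor of at least 2 at 5 µM in the primary screen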;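 further: 0 = wells with 2.5 mM tranylcypromine and 1 = vehicle-only wells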
Ecoli tolC: blocks growth of E. coli BW25113 tolC mutant | OD615 | growth inhibition, % at 10 µM (by protocol) | actives 2.2% (n = 65,000) | AID 573;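 active means growth inhibition at or above a cutoff equal to the mean over every tested compound plus 3 SD, cut at about 60% in these data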;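 further: growth measured after 20 h incubation at 37 °C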
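Test system: tolC-deleted E. coli BW25113; medium: LB with kanamycin 50 µg/mL; compound: single-point testing at 10 µM; incubation: 20 h compound exposure of bacteria at 37 °C; signal: OD at 615 nm; evaluation: growth inhibition in percent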
E coli WT exp: E. coli BW25113 growth inhibition, expanded screen. growth inhibition, % at 100 µM. actives 0.15% (n = 98,000). OD600 absorbance. AID 710;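 active means growth inhibition above about 50% at one test dose, limit read from the data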;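 further: growth measured after 20 h incubation at 37 °C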
CYP2C19 inhib: human CYP2C19 inhibition | AID 778 | inhibition, % at 5 µM | actives 21% (n = 96,000) | CYP2C19 Supersomes, luciferin-H EGE luminescence, 30 min;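 active means CYP2C19 inhibition above a set limit at 5 µM in the primary screen, cut at about 50% in these data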;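 further: plate controls were negative control wells for no effect and 2.5 mM tranylcypromine positive control for full effect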
CYP2C9 inhib: human CYP2C9 inhibition | P11712 | CYP2C9 Supersomes, luciferin-H conversion, luminescence | actives 20% (n = 96,000) | inhibition, % at 5 µM;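 active means blocking of liver enzyme CYP2C9 beyond about 50% at 5 µM, limit read from the data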
* hit, by the source's call. Hits are enriched below; roughly 29% of the tested compounds scored in any of these assays.

`CCN(CC)C(=O)CN(c1ccc(F)c(Cl)c1)S(C)(=O)=O` gave CYP2C9 act 1.1, CYP2C19 activ 0.7, Ecoli tolC -15, E coli WT exp -10, CYP2C19 inhib 33 and CYP2C9 inhib -7.
COc1cccc(NC(=O)CSc2nnc(-c3cccs3)n2C)c1 was read as CYP2C9 act 0.9, CYP2C19 activ 0.8, Ecoli tolC -6, E coli WT exp -20, CYP2C19 inhib 24 and CYP2C9 inhib 11.
`COc1ccc(OC)c(S(=O)(=O)Nc2c(F)cccc2F)c1` gave CYP2C9 act 1.2, CYP2C19 activ 0.7, Ecoli tolC -13, E coli WT exp 6, CYP2C19 inhib 26 and CYP2C9 inhib -20.
`CCOC(=O)Cc1c[nH]c2ccccc12` gave CYP2C9 act 0.9, CYP2C19 activ 0.9, Ecoli tolC -5, E coli WT exp -3, CYP2C19 inhib 15 and CYP2C9 inhib 9.
Screening Cc1nc(CNS(=O)(=O)c2ccc3ccccc3c2)cs1 returned CYP2C9 act 2*, CYP2C19 activ 0.5, Ecoli tolC -1, E coli WT exp 4, CYP2C19 inhib 45 and CYP2C9 inhib -101.
CCOC(=O)c1ccc(NCc2ccc3c(c2)OCO3)cc1 was read as CYP2C9 act 0.5, CYP2C19 activ 0.7, Ecoli tolC 36, E coli WT exp 2, CYP2C19 inhib 32 and CYP2C9 inhib 50.
CCOC(=O)N1CCC(NC(=O)Cn2c3c(c(-c4ccccc4Cl)cc2=O)CCC3)CC1 was read as CYP2C9 act 0.5, CYP2C19 activ 0.5, Ecoli tolC 31, E coli WT exp -3, CYP2C19 inhib 46 and CYP2C9 inhib 54*.
For O=C(Oc1ccc(C(=S)N2CCOCC2)cc1Br)c1cc(Cl)ccc1Cl the results were CYP2C9 act 2.4*, CYP2C19 activ 1, E coli WT exp -15, CYP2C19 inhib 4 and CYP2C9 inhib -137.
Screening CCCCn1c(SCC(=O)NCc2ccco2)nc2cc(S(N)(=O)=O)ccc21 returned CYP2C9 act 0.3, CYP2C19 activ 0.4, E coli WT exp -2, CYP2C19 inhib 56* and CYP2C9 inhib 68*.
`O=C(NCCNc1ccc([N+](=O)[O-])cc1)c1ccccc1Br` gave CYP2C9 act 0.6, CYP2C19 activ 0.6, E coli WT exp 3, CYP2C19 inhib 41 and CYP2C9 inhib 44.
For O=C(/C=C/c1ccccc1)N1CCN(c2cccc(Cl)n2)CC1 the results were CYP2C9 act 0.5, CYP2C19 activ 0.7, E coli WT exp -8, CYP2C19 inhib 25 and CYP2C9 inhib 46.
For Cc1onc(-c2ccccc2)c1C(=O)Nc1ccc2c(c1)OCO2 the results were CYP2C9 act 0.2, CYP2C19 activ 0, Ecoli tolC -10, E coli WT exp -7, CYP2C19 inhib 99* and CYP2C9 inhib 79*.
Screening CCCCN(C)C(=O)CCC(=O)Nc1ccc2nc(N3CCOCC3)cc(C)c2c1 returned CYP2C9 act 1, CYP2C19 activ 0.9, Ecoli tolC 5, E coli WT exp 1, CYP2C19 inhib 8 and CYP2C9 inhib 4.
`CCN1CCCC1CNC(=O)CCc1nc(-c2ccc(C)cc2)no1` (stereo unspecified) gave CYP2C9 act 0.9, CYP2C19 activ 0.7, Ecoli tolC -13, E coli WT exp -7, CYP2C19 inhib 25 and CYP2C9 inhib 10.
COc1ccc(-c2noc(CCC(=O)NC3CCCCC3)n2)cc1OC was read as CYP2C9 act 0.2, CYP2C19 activ 0.1, Ecoli tolC -14, E coli WT exp -7, CYP2C19 inhib 87* and CYP2C9 inhib 79*.
Screening O=C(CCl)N(c1ccccc1)c1c[nH]c2ccccc12 returned CYP2C9 act 0.1, CYP2C19 activ 0.6, E coli WT exp 10, CYP2C19 inhib 44 and CYP2C9 inhib 95*.
Screening CC1CCc2cc(F)ccc2N1C(=O)c1cnc2sccn2c1=O (stereo unspecified) returned CYP2C9 act 1, CYP2C19 activ 1, E coli WT exp -4, CYP2C19 inhib -2 and CYP2C9 inhib -3.
For CC(=O)NCCc1ccc(S(=O)(=O)N2CCCC2)cc1 the results were CYP2C9 act 0.9, CYP2C19 activ 0.8, Ecoli tolC -4, E coli WT exp 0, CYP2C19 inhib 17 and CYP2C9 inhib 8.
For COc1ccc(OC)c(NC(=O)Cn2cccc2)c1 the results were CYP2C9 act 0.7, CYP2C19 activ 0.7, Ecoli tolC -7, E coli WT exp 4, CYP2C19 inhib 28 and CYP2C9 inhib 30.
For Cc1ccc(CNC(=O)CCc2ccc(S(=O)(=O)NC3CCCCC3)cc2)cc1 the results were CYP2C9 act 0.3, CYP2C19 activ 0.5, E coli WT exp -4, CYP2C19 inhib 52* and CYP2C9 inhib 69*.
`CCN(CC)S(=O)(=O)c1ccc(NC(=O)COC(=O)c2ccc(Br)o2)cc1` gave CYP2C9 act 0.3, CYP2C19 activ 0.8, Ecoli tolC 29, E coli WT exp -4, CYP2C19 inhib 21 and CYP2C9 inhib 67*.
O=C(CCSc1nnc(-c2ccco2)o1)Nc1ccc(Cl)cc1 was read as CYP2C9 act 1, CYP2C19 activ 1, Ecoli tolC -6, E coli WT exp 3, CYP2C19 inhib -3 and CYP2C9 inhib -4.
For CCN(C1CCCCC1)S(=O)(=O)c1ccc(S(=O)(=O)N2CCN(CCC#N)CC2)cc1 the results were CYP2C9 act 0.5, CYP2C19 activ 0.6, Ecoli tolC 9, E coli WT exp -15, CYP2C19 inhib 43 and CYP2C9 inhib 47.
CC(C)NS(=O)(=O)c1ccc(OCC(=O)Nc2ccc(F)cc2F)cc1 was read as CYP2C9 act 0.5, CYP2C19 activ 0.6, E coli WT exp 4, CYP2C19 inhib 43 and CYP2C9 inhib 50*.
CCOC(=O)c1cnn(-c2nc(-c3ccccc3F)cs2)c1C(F)(F)F was read as CYP2C9 act 0.7, CYP2C19 activ 0.8, E coli WT exp 0, CYP2C19 inhib 16 and CYP2C9 inhib 29.
`Cc1noc(/C=C/c2ccco2)c1S(=O)(=O)N1CCC(C(=O)NCc2ccco2)CC1` gave CYP2C9 act 0.8, CYP2C19 activ 1, Ecoli tolC -1, E coli WT exp -4, CYP2C19 inhib 4 and CYP2C9 inhib 21.
COc1cccc(/C=N/NC(=O)CCc2ccccc2)c1 was read as CYP2C9 act 0.9, CYP2C19 activ 0.4, E coli WT exp 13, CYP2C19 inhib 60* and CYP2C9 inhib 5.
`CCN(CC)S(=O)(=O)c1cccc(S(=O)(=O)N2CCCCC2)c1` gave CYP2C9 act 0.5, CYP2C19 activ 0.5, E coli WT exp 6, CYP2C19 inhib 46 and CYP2C9 inhib 53*.
COC(=O)c1nnn(-c2nonc2N)c1-c1cccs1 was read as CYP2C9 act 1, CYP2C19 activ 0.7, Ecoli tolC -3, E coli WT exp 0, CYP2C19 inhib 31 and CYP2C9 inhib -4.
Screening CCC(C)(C)NC(=O)CN(Cc1ccc2c(c1)OCO2)C(=O)CCC(=O)Nc1ccccn1 returned Ecoli tolC 12.
O=C(Nc1ccc2c(c1)CCC2)c1cccc(S(=O)(=O)N2CCN(c3ccccc3)CC2)c1 was read as CYP2C9 act 0.3, CYP2C19 activ 0.5, E coli WT exp 1, CYP2C19 inhib 51* and CYP2C9 inhib 68*.
